# Compound activity as filed in PubChem BioAssay.
# A selection: hits, their analogues and other compounds. The true share with any hit is near 3.6%.
# IMP-1 inhibitor: inhibitors of Pseudomonas aeruginosa IMP-1 metallo-beta-lactamase; inhibition, % at 5.6 µM; purified IMP-1, nitrocefin hydrolysis, epi-absorbance fluorescence; 290,000 tested, 0.45% active;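 active = inhibition above the mean plus 3 SD of all compounds in the same screening run, cut at about 4.5% in these data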
#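 System: Purified recombinant IMP-1 metallo-beta-lactamase enzyme | Measured by: Fluorescence quenching readout, ex 480/em 530 nm | Replication: Singlicate | Incubation: 15 min preincubation plus 25 min reaction at 25 °C | Evaluation: Percent inhibition from optical density relative to buffer-blank wells | Benchmarks: DMSO with and without IMP-1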
# pPAFAH inh: inhibitors of human plasma PAF acetylhydrolase (pPAFAH); Q13093; recombinant pPAFAH, FP-rhodamine probe fluorescence polarization; inhibition, % at 3.39 µM; 330,000 tested, 1.5% active;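 active = inhibition above the mean inhibition across the screen plus 3 SD, cut at about 25% in these data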;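 note: inhibitors block binding of the rhodamine activity-based probe so polarization drops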
# PAFAH2 FP inh: PAFAH2 (human) inhibition; recombinant PAFAH2, FP-rhodamine activity probe, fluorescence polarization; inhibition, % at 3.39 µM; 340,000 tested, 0.99% active; AID 492956;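 active = inhibition above the mean over all tested compounds plus 3 SD, cut at about 30% in these data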;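 note: inhibitors block probe labeling of enzyme so polarization drops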
# VIM-2 inh: blocks Pseudomonas aeruginosa VIM-2 metallo-beta-lactamase | inhibition, % at 5.6 µM | purified VIM-2, nitrocefin hydrolysis, epi-absorbance fluorescence | 290,000 tested, 0.89% active;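 active = inhibition above the mean of all tested compounds plus 3 SD, cutoff set per screening run, cut at about 7.5% in these data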;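 note: red hydrolysis product quenches plate fluorescence so inhibitors raise well fluorescence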
# PAFAH1B3 inh: blocks human PAF acetylhydrolase 1B catalytic subunit 3. 340,000 tested, 0.28% active. inhibition, % at 3.39 µM. recombinant PAFAH1B3, FP-rhodamine probe, fluorescence polarization. Q15102;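 active = inhibition above the screen-wide average of all tested compounds plus 3 SD, cut at about 25% in these data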
# Target sequence (Q15102 whole entry, looked up): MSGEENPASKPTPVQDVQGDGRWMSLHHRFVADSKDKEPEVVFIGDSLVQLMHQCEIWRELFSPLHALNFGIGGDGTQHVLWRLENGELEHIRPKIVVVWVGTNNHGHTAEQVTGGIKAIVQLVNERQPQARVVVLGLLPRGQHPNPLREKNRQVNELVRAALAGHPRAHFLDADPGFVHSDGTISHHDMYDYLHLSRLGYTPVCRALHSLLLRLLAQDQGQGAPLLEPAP
# PAFAH1B2 FP inh: blocks human PAF acetylhydrolase 1b catalytic subunit 2; recombinant PAFAH1B2, FP-rhodamine activity probe, fluorescence polarization; P68402; inhibition, % at 3.39 µM; 340,000 tested, 1.2% active; AID 492953;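 active = inhibition above the mean of all tested compounds plus 3 SD, cut at about 24% in these data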
# Target sequence (P68402 whole entry, looked up): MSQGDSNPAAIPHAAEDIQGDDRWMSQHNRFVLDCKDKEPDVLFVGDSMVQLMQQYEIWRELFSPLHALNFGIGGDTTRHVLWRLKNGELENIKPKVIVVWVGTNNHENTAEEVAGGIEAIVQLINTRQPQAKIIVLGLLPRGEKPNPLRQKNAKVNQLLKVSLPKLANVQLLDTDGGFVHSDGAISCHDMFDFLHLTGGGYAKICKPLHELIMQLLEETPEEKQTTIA
# Numbers stand for hits; . = inactive; / = not tested or not shown.
SMILES,IMP-1 inhibitor,pPAFAH inh,PAFAH2 FP inh,VIM-2 inh,PAFAH1B3 inh,PAFAH1B2 FP inh
O=C(COC(=O)c1cccc(S(=O)(=O)N2CCc3ccccc32)c1)Nc1ncc(Cl)cc1Cl,.,.,.,.,.,.
CNC(=S)N(Cc1ccc(OC)cc1)C1CC(=O)N(c2ccc(Cl)cc2)C1=O (configuration not stated),.,.,.,.,.,32.8
NS(=O)(=O)c1ccc(NC(=O)CSc2nc3ccccc3n2-c2ccccc2)cc1,.,32,.,.,.,.
O=S(=O)(Nc1ccccc1)c1ccc(NS(=O)(=O)c2c(F)cccc2F)cc1,.,28,.,.,.,.
Cc1ccc(C)n1-c1cc([N+](=O)[O-])ccc1-n1ccnc1,.,.,/,.,/,/
COCCn1c(-c2ccc(-c3ccc([N+](=O)[O-])cc3Br)o2)nc2c1c(=O)[nH]c(=O)n2CC(C)C,.,29,.,.,.,.
Cc1cc(C(=O)NC2CCCCC2)c(C)o1,/,.,.,/,.,.
CN(C(=O)c1cccc(NC(=O)C2CCN(C(=O)OC(C)(C)C)CC2)c1)C1CCCCC1,/,.,.,/,.,.
OC1(Cc2cc(-c3ccccc3)no2)CCN(CCCc2ccccc2)CC1,.,.,.,.,.,.
O=S(=O)(c1ccc(Cl)cc1)N1CCN(c2ccc(N3CCOCC3)nn2)CC1,.,.,.,.,.,26
O=C(COc1ccc(Cl)cc1Cl)NN=C1CCCCC1,.,.,.,.,.,.
NS(=O)(=O)c1cccc(NC(=O)CNC(=O)CC23CC4CC(CC(C4)C2)C3)c1,.,.,.,.,.,.
COCCNC(=O)C(c1ccc(C)cc1)N(Cc1ccccc1)C(=O)CCC(=O)Nc1ccccn1 (configuration not stated),.,.,.,.,.,.
Cc1ccc(NC(=O)CN(C)C(=O)c2ccc(NS(=O)(=O)c3cccc([N+](=O)[O-])c3)cc2)cc1,/,.,.,/,.,.
O=C(CSc1nc2ccccc2o1)c1cc2ccccc2oc1=O,.,26,.,.,.,.
CNCC(O)c1ccc(OC(=O)C(C)(C)C)c(OC(=O)C(C)(C)C)c1 (configuration not stated),/,.,.,/,.,27.0
CC[C@@H](C)[C@H](CN[C@H](CNC)[C@@H](C)O)NCCc1ccc(OC)cc1,.,.,.,11.0,.,.
Cn1c2ccccc2c2nnc(SCC(N)=O)nc21,.,.,.,8.0,.,.
COc1ccc([C@@H]2CC=C(C(=O)O)[C@H](c3cccc(Cl)c3)N2S(=O)(=O)c2ccccc2C)cc1,/,.,.,/,.,26
O=C(O)c1ccccc1OCc1ccccc1Br,.,.,.,9.1,.,.
O=C(NNC(=O)c1ccccc1F)c1ccc(S(=O)(=O)N2CCCCC2)cc1,/,.,.,/,.,.
COc1ccccc1NS(=O)(=O)c1ccc(C(=O)NCCCN2CCOCC2)cc1,/,/,.,/,.,.
CCCSCCCNC(=O)Cn1nc(CC)n2c(cc3c(OC)cccc32)c1=O,9.1,.,.,.,.,.
CC(C)(C)OC(=O)N(CCc1ccccc1)Cc1cccc(OCc2cccc(NC(=O)C3CCCC3)c2)c1,/,/,.,/,.,.
CC(=O)Nc1ccc(NC(=O)C(C)c2cccc(C(=O)c3ccccc3)c2)cc1 (configuration not stated),.,29.8,.,.,.,.
SMILES,IMP-1 inhibitor,pPAFAH inh,PAFAH2 FP inh,VIM-2 inh,PAFAH1B3 inh,PAFAH1B2 FP inh
CCC1CCCCN1CCCNC(=O)c1cc2c(=O)[nH]c3ccccc3c2n1C (configuration not stated),.,.,.,8.9,.,.
O=C(Cc1ccc(NC(=O)C2CCCN(C(=O)C3CCC3)C2)cc1)Nc1ccc(C(=O)N2CCOCC2)cc1 (configuration not stated),/,/,.,/,.,.
CCN(Cc1ccccc1)C(=O)CCc1nnc(CCCc2ccccc2)o1,.,.,.,.,.,26.0
CN(Cc1ccc(F)cc1)C(=O)c1ccc(NS(=O)(=O)c2ccccc2)cc1,/,.,.,/,.,.
c1ccc(CNc2ncnc3ccccc23)cc1,.,.,.,.,.,.
COc1cc(/C=C(\C#N)c2nc3ccc(C)cc3[nH]2)c([N+](=O)[O-])cc1OC,.,.,.,.,.,.
COc1cccc2c1cc1c(=O)n(CC(=O)NC3CCCCC3)nc(C)n12,.,.,.,.,.,.
CCC(=O)c1ccc(OCC(=O)OCC(=O)NCc2cccs2)cc1,/,.,.,/,.,.
O=C1c2cccc3cccc(c23)C(=O)N1c1ccc(O)cc1,.,.,.,8.4,.,.
CCN1C(=O)[C@H]2[C@@H](c3ccc(OC)cc3)N3C(=O)CN(CCOC)C(=O)[C@@]3(C)[C@H]2C1=O,.,.,.,.,.,.
CCOC(=O)/C=C/C(=O)OCC(=O)Nc1ccc(C)cc1,.,.,/,.,/,/
CCOC(=O)c1ccccc1NC(=O)CSc1nnc(C)c(=O)[nH]1,.,.,.,.,.,34.4
CCOc1cccc(C=NNc2ccc(S(=O)(=O)Nc3ccccc3C(=O)O)cc2[N+](=O)[O-])c1O,/,30.1,.,/,.,.
CCn1c(N2CCN(Cc3ccc([N+](=O)[O-])cc3)CC2)nc2ccccc21,23,.,.,.,.,.
COc1ccccc1C(CNC(=O)c1cccc(S(=O)(=O)Nc2ccc(C)cc2)c1)N1CCCC1 (configuration not stated),/,31,.,/,.,.
CC(C)(C)c1ccc(C(CC(=O)O)NC(=O)Cc2ccc(F)cc2)cc1 (configuration not stated),.,.,/,.,/,/
CN(/N=C/c1ccncc1)C1=NS(=O)(=O)c2ccccc21,.,.,.,9.9,.,.
O=C(COC(=O)c1ccc2c(c1)C(=O)N(CCc1ccccc1)C2=O)Nc1ccc(OC(F)F)cc1,.,25,.,.,.,.
CCN1CCN(Cc2c(O)ccc3c2O/C(=C\C=C\c2ccccc2OC)C3=O)CC1,28,.,.,.,.,.
COC(=O)CNC(=O)COC(=O)/C=C/c1ccc(F)cc1,.,.,.,.,.,.
CC(N)C(=O)NC(CO)C(O)C(N)C=O (configuration not stated),/,/,.,/,.,.
COc1ccc(-n2ccnc(SCC(=O)NC3CCCC3)c2=O)cc1,4.6,.,.,.,.,.
CC1CC(C)(C)CC2(C1)NC(=O)N(CC(=O)Nc1ccc(N3CCCCC3)cc1)C2=O (configuration not stated),.,.,.,.,.,.
CCC(=O)NC(c1cccs1)c1cc(Cl)c2cccnc2c1O (configuration not stated),.,33.9,.,.,.,.
N#CCC(=O)Nc1ccc(C(=O)OCC(=O)c2c[nH]c3ccccc23)cc1,/,.,.,/,.,.
Cc1ccc(CCNS(=O)(=O)c2ccc3c(c2)NC(=O)C(C)C(=O)N3)cc1 (configuration not stated),.,.,.,.,.,27
CCc1nc2ccc(C(=O)N3CCN(c4ccccc4F)CC3)cc2nc1CC,.,.,.,.,.,.
CC(C)(C)N(Cc1ccccc1)C(=O)COC(=O)c1ccccc1SCC(=O)N1CCCC1,/,.,.,/,.,.
